Here are results for three compounds from PMC10692477 (Acta Pharmaceutica Sinica. B, 2023).

In general, IC50 refers to the concentration that inhibits the measured activity by half. As a reminder, the TGI is the reduction of tumour growth relative to the control group. Usually AUC(0-inf) stands for the area under the concentration-time curve extrapolated to infinity. Low readings indicate less exposure, high ones more exposure. The AUC(0-t) is exposure summed from dosing to a finite time, without extrapolation to infinity. By clearance is commonly meant the volume of plasma or blood freed of the substance per unit of time. The term half-life denotes the time in which the quantity being followed falls by half. Low readings indicate fast loss, high ones slow loss. The Cmax is the maximum level reached in the sampled fluid or tissue. The term Tmax denotes the time from dosing to the highest level. As usually defined, the bioavailability is dose-corrected exposure relative to a reference, in per cent.

One series concerns BaF3/TEL-AXL cells. Nature of the series: BaF3/TEL-AXL cell viability. It counts as cell-based. Conditions: 48 h, read-out: IC50 Cell viability.
Series [1] deals with AXL signaling pathway. Nature of the series: GAS6-stimulated AXL signaling in NCI-H1299 cells, Western blot. It counts as cell-based. The settings on record: NCI-H1299, 1 h treatment, GAS6 500 ng/mL 15 min. A digest of the protocol:
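NCI-H1299 cells in exponential growth were serum-deprived for 24 h, then given the test compound for 1 h and stimulated with GAS6 500 ng/mL for 15 min. Lysis was in 1× SDS sample buffer, followed by 10% SDS-PAGE and nitrocellulose transfer.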
For orientation: A western blot detects proteins with antibodies after separation by electrophoresis.

For series [2], the system named is BaF3/TEL-AXL mouse xenograft. The series is described as follows: BaF3/TEL-AXL cell-derived mouse xenograft model. The settings on record: for body weight of tumor-bearing mice during the treatment: 4 and 20 mg/kg po qd.
Series [3] is described as follows: Pharmacokinetics in ICR mice. Format: in vivo. Conditions: mouse, serum.
A further series concerns the target T1, AXL kinase (Homo sapiens, UniProt P30530).
T1 sequence (P30530 26-894): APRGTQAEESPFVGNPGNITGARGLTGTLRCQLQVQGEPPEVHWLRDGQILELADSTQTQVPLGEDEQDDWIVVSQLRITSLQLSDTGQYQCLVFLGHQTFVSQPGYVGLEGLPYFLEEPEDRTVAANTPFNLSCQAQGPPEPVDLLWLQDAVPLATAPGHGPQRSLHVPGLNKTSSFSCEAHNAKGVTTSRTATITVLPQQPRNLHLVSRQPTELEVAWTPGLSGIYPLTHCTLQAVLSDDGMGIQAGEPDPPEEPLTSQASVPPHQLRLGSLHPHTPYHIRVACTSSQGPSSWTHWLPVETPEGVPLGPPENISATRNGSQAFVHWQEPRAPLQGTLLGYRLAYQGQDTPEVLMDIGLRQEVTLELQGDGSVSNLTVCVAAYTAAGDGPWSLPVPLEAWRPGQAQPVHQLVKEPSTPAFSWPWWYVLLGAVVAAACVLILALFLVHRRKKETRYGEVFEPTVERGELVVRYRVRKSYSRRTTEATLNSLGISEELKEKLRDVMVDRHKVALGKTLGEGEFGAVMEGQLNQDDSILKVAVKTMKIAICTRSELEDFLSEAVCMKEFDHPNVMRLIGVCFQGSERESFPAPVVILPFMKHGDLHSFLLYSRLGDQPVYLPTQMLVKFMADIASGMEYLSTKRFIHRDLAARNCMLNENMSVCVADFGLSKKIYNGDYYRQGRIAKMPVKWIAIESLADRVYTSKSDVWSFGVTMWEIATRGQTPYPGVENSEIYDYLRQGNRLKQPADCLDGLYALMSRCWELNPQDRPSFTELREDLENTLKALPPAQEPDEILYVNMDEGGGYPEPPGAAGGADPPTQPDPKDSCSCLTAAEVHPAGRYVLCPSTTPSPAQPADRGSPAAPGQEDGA
The series is described as follows: AXL kinase inhibition, ELISA. Format: biochemical. Conditions: IC50 AXL kinase, ELISA; mean ± SD of two independent experiments. In general terms: In an ELISA, binding on a coated surface is turned into a signal by an enzyme label.

A further series concerns the target c-Met kinase (Homo sapiens, UniProt P08581). The series is described as follows: c-Met kinase inhibition, ELISA. Format: biochemical. A digest of the protocol:
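c-Met inhibition was measured by an ELISA-based kinase assay following a previously reported method. IC50 values were calculated from inhibition curves with a modified 4-parameter logistic model, from at least two separate experiments.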

A further series deals with EBC-1 cells. The series is described as follows: EBC-1 cell viability. It counts as cell-based. The settings on record: Homo sapiens, EBC-1, 72 h, read-out: IC50 viability of EBC-1 cells. The gist of the method:
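EBC-1 cells were seeded at low density in growth medium and incubated overnight. They were then treated with graded concentrations of the test compound for 72 h. Viability was read by CCK-8, and IC50 was obtained by four-parameter concentration–response curve fitting.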

The next series relates to AXL phosphorylation. The series is described as follows: Intratumoral AXL phosphorylation, immunoblotting of tumor tissues. Format: in vivo, nude mice. Conditions: tumor tissues 1 h after last dosage; 4 and 20 mg/kg groups.
Series [4] relates to SNU449 cells. Nature of the series: GAS6-stimulated SNU449 cell invasion. Format: cell-based. Conditions: 20 nmol/L, GAS6 500 ng/mL, 24 h. A digest of the protocol: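 SNU449 cells were seeded in top chambers with matrigel-coated membrane inserts. The lower chamber held serum-free medium with GAS6 500 ng/mL, and the test compound was added to both sides. After 24 h, non-invading cells were removed. Invaded cells were fixed in 90% ethanol for 1 h, stained with 0.1% crystal violet for 15 min at room temperature, and imaged.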

Series [5] concerns NCI-H1299 cells. Nature of the series: GAS6-stimulated NCI-H1299 cell migration. Conditions: 20 nmol/L, GAS6 500 ng/mL, 24 h. It counts as cell-based. The gist of the method:
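NCI-H1299 cells (1.5 × 10^5 per well) in serum-free medium were placed in Transwell inserts with 8 μm pores. The lower chamber held serum-free medium with GAS6 500 ng/mL, and the test compound was added to both sides of the membrane. After 24 h, non-migrated cells were swabbed off. Migrated cells were fixed in 90% ethanol for 1 h, stained with 0.1% crystal violet for 15 min at room temperature, and imaged by microscopy.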

Series [6] relates to NCI-H1299 cells. The series is described as follows: NCI-H1299 cell wound healing assay. Format: cell-based. Conditions: NCI-H1299, GAS6 500 ng/mL, 24 h. The gist of the method: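 NCI-H1299 monolayers were scratched, then given GAS6 500 ng/mL alone or with graded concentrations of the test compound for 24 h. Wound closure was imaged at 0 and 24 h, in triplicate.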
Series [7] relates to NCI-H1299 cells. Nature of the series: NCI-H1299 cell viability under GAS6. Format: cell-based. Conditions: same conditions as cell motility; GAS6 500 ng/mL, 24 h. The gist of the method: (§1)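 NCI-H1299 or SNU449 cells were seeded at low density in growth medium and incubated overnight. They were then stimulated with GAS6 500 ng/mL and treated with graded concentrations of the test compound for 24 h. Viability was read by CCK-8.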

Series [8] concerns SNU449 cells. Nature of the series: SNU449 cell viability under GAS6. Format: cell-based. Conditions: same conditions as cell motility; GAS6 500 ng/mL, 24 h. The gist of the method: as §1
Another series deals with E-cadherin expression. Nature of the series: E-cadherin expression in GAS6-stimulated NCI-H1299 cells, immunoblotting. Format: cell-based. The settings on record: NCI-H1299, GAS6 500 ng/mL, 48 h.
Series [9] relates to AXL signaling pathway. Nature of the series: AXL signaling in BaF3/TEL-AXL cells, Western blot. Conditions: 1 h. It counts as cell-based. A digest of the protocol:
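BaF3/TEL-AXL cells in exponential growth were exposed to the test compound at the indicated concentrations for 1 h. Cells were lysed in 1× SDS sample buffer, run on 10% SDS-PAGE and transferred to nitrocellulose.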

The next series has as its system other 55 tested kinases. Nature of the series: Kinase selectivity panel of 62 kinases. Format: biochemical, human. The settings on record: 100 nmol/L.
Where [10] appears, read: 20 mg/kg po qd, 7 consecutive days.

Bounds are passed on as bounds.

c-Met kinase, sequence (P08581 25-1390): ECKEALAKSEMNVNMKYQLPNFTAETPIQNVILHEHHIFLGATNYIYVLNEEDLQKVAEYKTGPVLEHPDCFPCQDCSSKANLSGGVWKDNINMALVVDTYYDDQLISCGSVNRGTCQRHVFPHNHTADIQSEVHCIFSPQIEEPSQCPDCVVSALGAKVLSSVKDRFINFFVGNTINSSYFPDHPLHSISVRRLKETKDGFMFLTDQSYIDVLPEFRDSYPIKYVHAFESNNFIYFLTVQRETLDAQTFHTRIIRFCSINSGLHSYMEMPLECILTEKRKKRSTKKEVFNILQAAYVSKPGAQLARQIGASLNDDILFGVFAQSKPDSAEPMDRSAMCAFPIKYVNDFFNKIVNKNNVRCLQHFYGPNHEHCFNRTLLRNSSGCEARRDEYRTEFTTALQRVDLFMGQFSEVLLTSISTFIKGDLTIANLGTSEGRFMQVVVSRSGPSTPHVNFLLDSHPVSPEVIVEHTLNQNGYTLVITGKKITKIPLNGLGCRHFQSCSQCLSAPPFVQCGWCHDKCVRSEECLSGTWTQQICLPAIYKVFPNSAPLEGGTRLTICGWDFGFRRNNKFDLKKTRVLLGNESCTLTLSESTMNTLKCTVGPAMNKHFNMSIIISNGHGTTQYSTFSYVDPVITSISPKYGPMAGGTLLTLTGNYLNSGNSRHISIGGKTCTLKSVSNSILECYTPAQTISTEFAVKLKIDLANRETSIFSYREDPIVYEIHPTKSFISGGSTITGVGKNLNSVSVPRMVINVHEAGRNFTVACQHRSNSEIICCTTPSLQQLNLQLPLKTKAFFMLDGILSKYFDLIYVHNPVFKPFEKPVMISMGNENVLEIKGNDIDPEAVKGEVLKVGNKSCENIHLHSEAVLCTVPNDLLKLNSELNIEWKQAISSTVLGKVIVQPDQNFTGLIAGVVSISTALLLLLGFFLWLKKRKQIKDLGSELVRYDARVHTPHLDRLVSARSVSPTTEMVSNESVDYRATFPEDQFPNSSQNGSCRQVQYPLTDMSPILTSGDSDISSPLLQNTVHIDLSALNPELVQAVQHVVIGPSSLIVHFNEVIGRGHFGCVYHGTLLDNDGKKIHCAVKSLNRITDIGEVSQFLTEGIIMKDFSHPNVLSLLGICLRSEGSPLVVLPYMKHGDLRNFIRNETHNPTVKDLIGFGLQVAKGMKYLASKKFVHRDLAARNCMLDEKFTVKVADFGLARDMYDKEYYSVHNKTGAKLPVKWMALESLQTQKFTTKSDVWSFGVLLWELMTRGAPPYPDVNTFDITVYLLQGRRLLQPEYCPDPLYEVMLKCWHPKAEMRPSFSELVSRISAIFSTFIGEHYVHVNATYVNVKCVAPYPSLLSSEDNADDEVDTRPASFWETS

As to `Nc1nc(Nc2ccc3c(c2)CC[C@@H](N2CCCC2)CC3)nn1-c1cc2c(nn1)-c1ccccc1CCC2` [BGB324, reference compound], the IC50 in the series with BaF3/TEL-AXL cells was determined as 95.1 ± 3.7 nM. Further, in the series on AXL signaling pathway [1], the p-AKT level entry is recorded as “significantly inhibited” and the p-STAT3 level entry is listed as “significantly inhibited”. In series [2] (50 mg/kg po bid), this compound returned a tumour growth inhibition (TGI) of 92.0%.
Regarding `COc1cc2ncnc(Oc3ccc(NC(=O)c4c5n(n(-c6cccc(F)c6)c4=O)CCCC5)cc3F)c2cc1OC` [Compound 18], the IC50 in the series with BaF3/TEL-AXL cells is less than 0.1 nM. Further, in series [3] (iv, 5 mg/kg), the AUC(0-inf) stood at 42100 ng·h/mL, the area under the curve AUC(0-t) worked out at 34800 ng·h/mL, the clearance amounted to 2.05 mL/min/kg and the half-life was 10.4 h. Besides, in [3] (po, 10 mg/kg), the AUC(0-inf) came out at 16000 ng·h/mL, the AUC(0-t) amounted to 15900 ng·h/mL, the concentration peaked (Cmax) at 2970 ng/mL and the Tmax turned out to be 2 h. Further, in [3] (po, 10 mg/kg), the bioavailability worked out at 22.9% and the half-life was 3.24 h. In series [2] (4 mg/kg po qd, 7 consecutive days), this compound returned a TGI of 89.5%. In series [2] (setting [10]), this compound yielded a tumour growth inhibition (TGI) of 93.4%. The “body weight of tumor-bearing mice during the treatment” value in [2] is “no significant body weight loss”.
For the compound `COc1cc2nccc(Oc3ccc(NC(=O)c4c5n(n(-c6ccc(F)cc6)c4=O)CCCC5)cc3)c2cc1OC` [Compound 59], the IC50 on AXL kinase came to 3.5 ± 0.8 nM. Further, in the series with BaF3/TEL-AXL cells, the concentration for half-maximal inhibition (IC50) amounted to 1.5 ± 0.4 nM. Also, the IC50 against c-Met kinase is 17.3 nM. Also, the IC50 in the series on EBC-1 cells amounted to 535 nM. Besides, in series [3] (iv, 5 mg/kg), the AUC(0-inf) worked out at 21600 ng·h/mL, the AUC(0-t) is 20500 ng·h/mL, the clearance is 3.86 mL/min/kg and the half-life is 1.67 h. Also, in [3] (po, 10 mg/kg), the AUC(0-inf) amounted to 14900 ng·h/mL, the area under the curve AUC(0-t) came out at 14800 ng·h/mL, the concentration peaked (Cmax) at 2300 ng/mL and the time of peak concentration (Tmax) turned out to be 1 h. In series [3] (po, 10 mg/kg), this compound gave a bioavailability of 36.1% and a half-life of 2.94 h. Besides, the “intratumoral AXL phosphorylation (p-AXL)” value in the series on AXL phosphorylation is recorded as “robust inhibitions”. Besides, the SNU449 cell invasion result in the series on SNU449 cells [4] is “significant inhibition”. In addition, the NCI-H1299 cell migration result in the series with NCI-H1299 cells [5] is given as “significant reduction”. For the same compound, the GAS6-accelerated wound healing entry in the series with NCI-H1299 cells [6] is reported as “obviously inhibited”. Also, the “cell viability of NCI-H1299 cells” value with NCI-H1299 cells [7] is “no significant inhibitory effects”. In the series on SNU449 cells [8], the “cell viability of SNU449 cells” value is on record as “no significant inhibitory effects”. Also, the “GAS6-induced downregulation of E-cadherin expression” value with E-cadherin expression is on record as “significantly reversed”. Moreover, in the series with AXL signaling pathway [9], the p-ERK entry is “a bit weaker inhibtion”, the “phosphorylation of AKT” value is “dose-dependently inhibited”, the “phosphorylation of AXL” value is on record as “dose-dependently inhibited” and the “phosphorylation of STAT3” value was “dose-dependently inhibited”. In addition, in the series with AXL signaling pathway [1], the p-AKT level entry is on record as “significantly inhibited”, the p-ERK result is given as “marginally inhibited”, the p-STAT3 level result was “significantly inhibited” and the “phosphorylation of AXL induced by GAS6” value is recorded as “significantly inhibited”. Besides, the “Inhibition rate, other 55 tested kinases” value with other 55 tested kinases was “less than 50%”. The inhibition of tumour growth (TGI) in series [2] (setting [10]) was found to be 89.4%. Further, the “body weight of tumor-bearing mice during the treatment” value in series [2] is “no significant body weight loss”.
